In one data set the target is recombinant DPP9 (Homo sapiens, UniProt Q86TI2). The experiment in a line: AP-AMC-based DPP9 substrate assay. It is filed as biochemical. The settings on record: for effect of esterification on DPP9 inhibition: methyl ester vs free dipeptide. The essentials:
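Recombinant DPP9 (1 nM) is dispensed into 384-well plates and test compound is added by pintool over a concentration series. Reaction starts with 25 μM AP-AMC. Cleavage is read as rising fluorescence (ex/em 380/460 nm) at 25 °C for 30 min.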

Data set [1] has as its system MV4;11 cells. The experiment in a line: MV4. In kind it is cell-based. The settings on record: 1 mM; for lytic cell death / cytotoxicity in MV4;11 cells: PI uptake, CTG, CTF; for pyroptosis in PEPD−/− knockout cells / activity in control cells: 14 h.
The subject of data set [2] is MV4;11 cells. The experiment in a line: MV4. In kind it is cell-based, human. The settings on record: for PI uptake, GSDMD cleavage and LDH release in knockout cells: CASP1−/− and CARD8−/− MV4;11; for LDH release and GSDMD cleavage in PEPD−/− vs control cells: PEPD−/− MV4;11, 1 mM; for LDH release and GSDMD cleavage in PEPD−/− vs control cells / effect on CQ31-induced cell death / effect on VP-OMe- and IP-OMe-induced LDH release and GSDMD cleavage: 6 h; for LDH release and GSDMD cleavage / effect on CQ31-induced cell death: WT MV4;11; for LDH release and GSDMD cleavage: XP-OMes 1 mM, VbP 2 μM, 14 h; for effect on CQ31-induced cell death: CQ31 10 μM; for effect on CQ31-induced cell death / effect on VP-OMe- and IP-OMe-induced LDH release and GSDMD cleavage: bortezomib 1 μM, VX-765 50 μM; for effect on VP-OMe- and IP-OMe-induced LDH release and GSDMD cleavage: pretreatment. The method, boiled down:
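MV4;11 cells (WT or knockouts) are plated at 5×10^5 per well. Treatments: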
For orientation: LDH leaks from cells whose membrane has failed.

A further data set relates to THP-1 cells. The experiment in a line: THP-1 LDH release and GSDMD cleavage immunoblot. In kind it is cell-based, human. Particulars: for PI uptake, GSDMD cleavage and LDH release in knockout cells: CASP1−/− and CARD8−/− THP-1; for additional pyroptosis in DPP8/9−/− THP-1 cells: LDH release, GSDMD cleavage, CTG and CTF; for LDH release and GSDMD cleavage: WT THP-1, XP-OMes 1 mM, VbP 2 μM, 24 h.

In the next data set the test system is resting primary T cells. The experiment in a line: Pyroptosis in resting primary T cells. It is filed as cell-based, human. The settings on record: for GSDMD cleavage in resting T cells: 1 mM, 18 h. The method, boiled down:
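Primary resting human CD3+ T cells (>90% purity) are thawed in RPMI/10% FBS and cultured with IL-2 30 U ml−1. Cells are treated with 1 mM for 18 h or 10 μM for 24 h. Analysis is by immunoblot for pyroptotic and apoptotic markers, with CTG viability after 24 h. Results are representative of two independent experiments.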

The next data set relates to N/TERT-1 keratinocytes. The experiment in a line: NLRP1 inflammasome activation in N/TERT-1 keratinocytes. In kind it is cell-based, human. Particulars: XP-OMes 1 mM, VbP 10 μM, CQ31 10 μM, 16 h. The essentials:
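N/TERT-1 immortalised keratinocytes seeded at 1×10^5 cells per well in 12-well plates, grown to 70% confluence, then treated with test compound for 16 h. Supernatants assayed for LDH activity with a commercial cytotoxicity kit; inflammasome readouts such as IL-18 processing assessed by immunoblotting.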

In another data set the test system is RAW264.7 cells. The experiment in a line: Pyroptosis in RAW264.7 macrophages. In kind it is cell-based, mouse. Particulars: 24 h; for pyroptosis at fivefold higher concentration: 5 mM, CTF and CTG.
For data set [3], the system named is VbP-sensitive cell lines, including THP-1 cells. The experiment in a line: Viability of VbP-sensitive AML cancer cell lines. It is filed as cell-based, human. The settings on record: 24 h, CTG. The method, boiled down:
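Cell lines grown in RPMI/10% FBS are seeded at 2,000 cells per well in 384-well plates (25 μl). Test compound is pinned in at multiple concentrations and incubated 24 h at 37 °C, 5% CO2. CellTiter-Glo is added, plates are shaken 2 min and held 10 min at 25 °C, and luminescence is read.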

The next data set has as its system human NLRP1 inflammasome. The experiment in a line: Reconstituted human NLRP1 inflammasome in HEK 293T cells. It is filed as cell-based. Particulars: XP-OMes 1 mM, VbP 10 μM, CQ31 10 μM, 24 h. The method, boiled down:
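For ASC specks, HEK 293T cells (2.5×10^5 per well) are transfected with 10 ng FLAG-NLRP1, 5 ng V5-GFP-ASC and 985 ng RFP plasmid and allowed 24 h expression. They are treated 24 h, Hoechst-stained, and the % of cells with specks is scored by microscopy. For GSDMD cleavage, HEK 293T cells stably expressing CASP1/GSDMD get 0.02 μg NLRP1 and 0.01 μg ASC (2.0 μg total DNA), are treated 16–20 h later for 24 h, and are immunoblotted.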

For a further data set, the system named is J774.1 macrophages. The experiment in a line: Pyroptosis in J774.1 macrophages. It is filed as cell-based, mouse. Particulars: VbP 2 μM, 24 h. The method, boiled down: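 J774.1 cells are grown in RPMI/10% FBS, plated at 5×10^5 per well and treated 24 h (VbP 2 μM). Supernatant LDH is measured relative to Triton X-100 lysis (n = 3). For the dose series, 2,000 cells per well in 384-well plates get compound by pintool. CTF fluorescence is read after 30 min, then CTG luminescence after 2 min shaking and 10 min at 25 °C (n = 6).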

Another data set deals with NLRP1–DPP9 interaction (Homo sapiens, UniProt Q86TI2). The experiment in a line: DPP9 displacement from FLAG-NLRP1 on anti-FLAG beads. It is filed as binding. The settings on record: VbP 10 μM; VP dipeptide 0.5, 5 mM; CQ31, CQ04 10 μM.
NLRP1–DPP9 interaction, sequence (Q86TI2 whole entry): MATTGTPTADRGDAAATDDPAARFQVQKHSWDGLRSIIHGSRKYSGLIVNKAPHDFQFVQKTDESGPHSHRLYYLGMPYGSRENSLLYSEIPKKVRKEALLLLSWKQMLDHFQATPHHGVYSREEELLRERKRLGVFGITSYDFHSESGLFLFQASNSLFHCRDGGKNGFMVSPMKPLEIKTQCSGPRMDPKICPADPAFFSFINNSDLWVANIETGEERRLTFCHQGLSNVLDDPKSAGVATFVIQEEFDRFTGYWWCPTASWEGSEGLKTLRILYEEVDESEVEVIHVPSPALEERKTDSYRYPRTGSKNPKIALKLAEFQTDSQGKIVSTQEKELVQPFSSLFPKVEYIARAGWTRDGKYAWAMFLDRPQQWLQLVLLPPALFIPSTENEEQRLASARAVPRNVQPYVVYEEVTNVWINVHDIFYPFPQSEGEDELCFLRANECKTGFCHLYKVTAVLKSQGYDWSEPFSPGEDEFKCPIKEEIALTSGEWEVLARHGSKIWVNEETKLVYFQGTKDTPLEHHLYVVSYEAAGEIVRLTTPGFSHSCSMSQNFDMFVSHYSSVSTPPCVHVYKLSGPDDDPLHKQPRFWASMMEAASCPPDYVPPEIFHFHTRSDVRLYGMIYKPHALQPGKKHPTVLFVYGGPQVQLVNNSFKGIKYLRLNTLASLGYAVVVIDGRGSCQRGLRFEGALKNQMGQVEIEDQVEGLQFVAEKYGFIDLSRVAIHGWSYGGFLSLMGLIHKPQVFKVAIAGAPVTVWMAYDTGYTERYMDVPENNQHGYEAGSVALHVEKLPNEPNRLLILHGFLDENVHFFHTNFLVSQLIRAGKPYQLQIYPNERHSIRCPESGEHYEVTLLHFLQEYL

SMILES strings stand for the structures. Read-outs that look alike come from different tables or passages of the source. Peptide text beside a SMILES is read from it. Some results are limits rather than exact numbers.

recombinant DPP9, sequence (Q86TI2 whole entry, species assumed): as the sequence (Q86TI2 whole entry) above

For the compound `CC[C@H](C)[C@H](N)C(=O)N1CCC[C@H]1C(=O)OC` [IP-OMe] (H-Ile-Pro-OMe), the “effect of esterification on DPP9 inhibition” value on recombinant DPP9 is “did not impact DPP9 inhibition”. In the data set on MV4;11 cells [1], the “lytic cell death / cytotoxicity in MV4;11 cells” value (“lytic cell death / cytotoxicity” below) was “cytotoxic”. Moreover, in the data set with MV4;11 cells [2], the “PI uptake, GSDMD cleavage and LDH release in knockout cells” value (from here on “PI uptake”) was “lack of PI uptake, GSDMD cleavage and LDH release”; the “LDH release and GSDMD cleavage in PEPD−/− vs control cells” value was “induced more LDH release and GSDMD cleavage”; the “LDH release and GSDMD cleavage” value was “induced the release of intracellular lactate dehydrogenase (LDH) and GSDMD cleavage”. In addition, in the data set with THP-1 cells, the “PI uptake” value is “lack of PI uptake, GSDMD cleavage and LDH release”; the “additional pyroptosis in DPP8/9−/− THP-1 cells” value (shortened to “additional pyroptosis”) is reported as “did not induce any additional pyroptosis”; the “LDH release and GSDMD cleavage” value was “induced the release of intracellular lactate dehydrogenase (LDH) and GSDMD cleavage”. Also, the “GSDMD cleavage in resting T cells” value in the data set with resting primary T cells is “induced GSDMD cleavage”. The “NLRP1 inflammasome activation (LDH release, IL-18 cleavage and release)” value (“NLRP1 inflammasome activation” for short) in the data set with N/TERT-1 keratinocytes is listed as “did not induce NLRP1 inflammasome activation”. Moreover, the “pyroptosis at fivefold higher concentration” value in the data set with RAW264.7 cells is recorded as “failed to trigger pyroptosis”.
`COC(=O)[C@@H]1CCCN1C(=O)[C@@H](N)C(C)C` [VP-OMe] (H-Val-Pro-OMe): on recombinant DPP9, the “effect of esterification on DPP9 inhibition” value is reported as “did not impact DPP9 inhibition”. Further, the “lytic cell death / cytotoxicity” value with MV4;11 cells [1] is on record as “cytotoxic”. Besides, in the data set with MV4;11 cells [2], the “PI uptake” value was “lack of PI uptake, GSDMD cleavage and LDH release”; the “LDH release and GSDMD cleavage in PEPD−/− vs control cells” value was “induced more LDH release and GSDMD cleavage”; the “LDH release and GSDMD cleavage” value was “induced the release of intracellular lactate dehydrogenase (LDH) and GSDMD cleavage”. In the data set on THP-1 cells, the “PI uptake” value is “lack of PI uptake, GSDMD cleavage and LDH release”; the “additional pyroptosis” value is given as “did not induce any additional pyroptosis”; the “LDH release and GSDMD cleavage” value is “induced the release of intracellular lactate dehydrogenase (LDH) and GSDMD cleavage”. Besides, in data set [3], the “concentration inducing cell death” value was below 5 mM. Also, the “GSDMD cleavage in resting T cells” value in the data set on resting primary T cells is recorded as “induced GSDMD cleavage”. Besides, in the data set with N/TERT-1 keratinocytes, the “NLRP1 inflammasome activation” value is “did not induce NLRP1 inflammasome activation”. For the same compound, in the data set on RAW264.7 cells, the “pyroptosis at fivefold higher concentration” value is “failed to trigger pyroptosis”.
For the compound `COC(=O)[C@@H]1CCCN1C(=O)[C@@H]1CCCN1` [PP-OMe] (H-Pro-Pro-OMe), in the data set with MV4;11 cells [1], the “pyroptosis in PEPD−/− knockout cells” value is listed as “induced pyroptosis” and the “activity in control cells” value is “inactive in control cells”.
Take `CCC(C)C(N)C(=O)N1CCCC1C(=O)O` (stereo not drawn) [Ile-Pro, reference compound] (H-Ile-Pro-OH; configuration not given here): at recombinant DPP9, the IC50 was in the range of 10 to 15 µM. Further, the “lytic cell death / cytotoxicity” value in the data set on MV4;11 cells [1] is recorded as “did not induce lytic cell death”.
`COC(=O)[C@@H]1CCCN1C(=O)[C@@H](N)CC(C)C` [LP-OMe] (H-Leu-Pro-OMe): in the data set with MV4;11 cells [1], the “pyroptosis in PEPD−/− knockout cells” value is reported as “induced pyroptosis” and the “activity in control cells” value was “inactive in control cells”.
As for `COC(=O)[C@@H]1CCCN1C(=O)[C@@H](N)CCSC` [MP-OMe] (H-Met-Pro-OMe), in the data set on MV4;11 cells [1], the “pyroptosis in PEPD−/− knockout cells” value is “induced pyroptosis” and the “activity in control cells” value was “inactive in control cells”.
As for `CCO[C@@H]1OC(=O)C[C@@H]1NC(=O)[C@@H]1CCCN1C(=O)[C@@H](NC(=O)c1ccc(N)c(Cl)c1)C(C)(C)C` [VX-765, reference compound], in the data set on MV4;11 cells [2], the “effect on CQ31-induced cell death” value is “blocked CQ31-induced cell death”; the “effect on VP-OMe- and IP-OMe-induced LDH release and GSDMD cleavage” value is given as “completely blocked”.
In the case of `CC(C)[C@H](N)C(=O)N1CCC[C@H]1B(O)O` [VbP, Val-boroPro, reference compound], the “LDH release and GSDMD cleavage” value in the data set with MV4;11 cells [2] is “induced the release of intracellular lactate dehydrogenase (LDH) and GSDMD cleavage”. Further, in the data set on THP-1 cells, the “additional pyroptosis” value is reported as “did not induce any additional pyroptosis”; the “LDH release and GSDMD cleavage” value was “induced the release of intracellular lactate dehydrogenase (LDH) and GSDMD cleavage”. Besides, the “pyroptosis in resting primary T cells” value in the data set on resting primary T cells (10 μM, 24 h) is “induced pyroptosis”. Further, the “NLRP1 inflammasome activation” value in the data set on N/TERT-1 keratinocytes was “induced LDH release as well as IL-18 cleavage and release”. For the same compound, the ASC speck formation result with human NLRP1 inflammasome was “triggered the formation of ASC specks”. The “activation of mNLRP1B1 (LDH release, GSDMD cleavage)” value in the data set with RAW264.7 cells (VbP 2 μM) is reported as “activated mouse NLRP1B allele 1”. The “activation of mNLRP1B1 (LDH release)” value in the data set on J774.1 macrophages is reported as “activated mouse NLRP1B allele 1”.
For `CC(C)C[C@H](NC(=O)[C@H](Cc1ccccc1)NC(=O)c1cnccn1)B(O)O` [bortezomib, reference compound], in the data set with MV4;11 cells [2], the “apoptosis (PARP cleavage)” value is “caused considerable apoptosis”; the “effect on CQ31-induced cell death” value is “blocked CQ31-induced cell death”; the “effect on VP-OMe- and IP-OMe-induced LDH release and GSDMD cleavage” value is recorded as “completely blocked”.
Take `CC(C)[C@H](N)C(=O)N1CCC[C@H]1C(=O)O` [Val-Pro, reference compound] (H-Val-Pro-OH): at recombinant DPP9 (read-out: IC50, DPP9 inhibition, Ala-Pro-aminomethylcoumarin (AP-AMC) substrate), the IC50 lay within 10 to 15 µM. For the same compound, in the data set on MV4;11 cells [1], the “lytic cell death / cytotoxicity” value is “did not induce lytic cell death”. Further, on NLRP1–DPP9 interaction, the “disruption of NLRP1–DPP9 interaction (DPP9 elution)” value was “had no impact on the NLRP1 ternary complex”.

As usually defined, the IC50 is the midpoint of a concentration-inhibition curve.
